# Compound activity (PubChem)
# Compounds with a hit are over-represented: about 1.8% of the library has one in this group of screens.
# p-CIP stab down = lowers stability of the mouse p/CIP coactivator protein | Q05BA5 | F442A p/CIP-EGFP cells, EGFP fluorescence, 16 h | decrease of EGFP signal, % at 10 µM | 290,000 tested, 0.01% active | AID 1984;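 active means EGFP signal decrease of at least 30% at 10 µM or well 3 SD below plate mean, unless failing retest; inactive means the rest, including hits failing retest or dose response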
# APOBEC3A inh = inhibitors of human APOBEC3A DNA deaminase. P31941. AID 493011. recombinant A3A, FAM/TAMRA ssDNA deamination fluorescence. 330,000 tested, 0.41% active. inhibition, % at 20 µM;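 active means at least 40% inhibition at 20 µM here, with at most 30% in a related deaminase screen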;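 further: plate controls were A3A with DMSO for no effect and wells lacking A3A enzyme for full effect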
# APOBEC3G inh = blocks human APOBEC3G single-stranded DNA deamination. recombinant A3G, ssDNA deamination FAM/TAMRA fluorescence. inhibition, % at 20 µM. AID 493012. 330,000 tested, 0.28% active. Q9HC16;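 active means inhibition of at least 40% at 20 µM, with no more than 30% in the related APOBEC3A deaminase screen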;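 further: plate controls were DMSO wells with A3G for no effect and wells lacking A3G enzyme for full effect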
# TbMetRS inhib = blocks T. brucei methionyl-tRNA synthetase activity. purified T. brucei MetRS, ATP depletion, Kinase-Glo luminescence. inhibition, % at 11.9 µM. 360,000 tested, 0.4% active;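 active means inhibition above a per-plate cutoff of the control wells' mean inhibition plus 3 SD, cut at about 5.5% in these data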;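 further: 0% = DMSO wells median and 100% = median of wells with control inhibitor compound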
#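 assay system = parasite MetRS enzyme | timing = 15 min preincubation, 2 h reaction, all 25 °C | evaluation = percent inhibition relative to median high and low control wells | medium = HEPES buffer containing pyrophosphatase, BSA, spermine, DTT | compound = single dose, 11.9 µM final nominal, 0.9% final DMSO | detection = Kinase-Glo luminescence, ATP depletion format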
# PHOSPHO1 block = blocks human PHOSPHO1 phosphatase activity; Q8TCT1; recombinant PHOSPHO1, absorbance phosphatase assay; inhibition, % at 13.3 µM; 290,000 tested, 1.1% active; in the data active means inhibition above about 60%
# Target sequence (Q8TCT1 whole entry, looked up): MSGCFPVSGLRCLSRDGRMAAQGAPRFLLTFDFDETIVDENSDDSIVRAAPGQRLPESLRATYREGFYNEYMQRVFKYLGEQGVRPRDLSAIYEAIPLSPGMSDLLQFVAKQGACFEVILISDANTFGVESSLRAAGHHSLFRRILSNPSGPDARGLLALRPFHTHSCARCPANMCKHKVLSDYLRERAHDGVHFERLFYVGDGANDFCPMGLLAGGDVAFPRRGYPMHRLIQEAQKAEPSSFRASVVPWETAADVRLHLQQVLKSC
# A3A conf = APOBEC3A (human) deaminase inhibition, confirmed; shares compounds with APOBEC3A inh; recombinant A3A, ssDNA deaminase UDG fluorescence assay; inhibition, % at 20 µM; 1,400 tested, 63% active; AID 493151;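 active means inhibition reaching a set limit, 80% of the first screen's cutoff, at 20 µM in any replicate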;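 further: plate controls were DMSO wells with A3A for no effect and wells lacking A3A enzyme for full effect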
# UDG ctr A3A = counter-screen for APOBEC3A inhibitors: UDG. shares compounds with APOBEC3A inh. UDG counterscreen, FAM/TAMRA uracil oligo fluorescence. inhibition, % at 20 µM. 1,000 tested, under 10 active; call rule not given here
# * hit, by the source's call; x = no result shown.
SMILES,p-CIP stab down,APOBEC3A inh,APOBEC3G inh,TbMetRS inhib,PHOSPHO1 block,A3A conf,UDG ctr A3A
CC1(c2ccc(Cl)cc2)NC(=O)N(CC(=O)Nc2ccc(N3CCCCC3)cc2)C1=O (stereo not given),x,45*,-6,0,x,-6,-3
COc1ccc2c(c1)c(=O)oc1cc(OCC(=O)N3CCC(C)CC3)ccc12,-13,54*,28,0,11,49*,-1
CCCCNC(=O)c1onc(CSc2ccc(F)cc2)c1C(=O)O,4,-4,-10,0,3,x,x
COC(=O)c1ccc(NC(=O)C2CCN(C(=O)Nc3ccccc3)CC2)cc1,x,59*,13,0,x,26,x
COC(=O)c1ccc(-n2c(C)cc(C(=O)CSc3cccc[n+]3[O-])c2C)cc1,-3,-7,-7,1,36,x,x
CC(=O)Nc1ccc(S(=O)(=O)Nc2nc3ccccc3nc2Sc2nncn2C)cc1,-67,-5,-12,0,54,x,x
CC1CCC2C(C1)Nc1c(C(=O)O)cccc1C2(C)C (stereo not given),-11,-1,-8,0,10,x,x
O=C(CNC(=O)c1cccc(Cl)c1)NCC(c1cccs1)N1CCOCC1 (stereo not given),x,-4,-5,-1,x,x,x
CCn1c(SCC(=O)c2ccc3c(c2)Cc2ccccc2-3)nnc1-c1ccc(N)cc1,-13,-3,-6,0,7,x,x
C(=N\n1cnnc1)/c1cccc(Oc2ccccc2)c1,10,-2,-6,0,-32,x,x
CC(=O)OCCCn1c(C)[n+](C)c2cc(Cl)c(Cl)cc21,-13,87*,19,-1,5,73*,2
Cc1ccc(S(=O)(=O)N2CCN(C(=S)NCCc3ccccc3)CC2)cc1,-25,-8,9,0,-21,x,x
N=C1SCC(=O)N1c1ncc(Cc2cccc(Cl)c2)s1,6,x,x,0,-12,x,x
CCOC(=O)Cn1c2[n+](c3ccccc31)CC(O)CS2 (stereo not given),1,69*,30,0,-13,86*,5
CC(Sc1nnc2n1CCCCC2)C(=O)Nc1cccc(S(=O)(=O)N2CCOCC2)c1 (stereo not given),x,-4,-10,0,x,x,x
COCCN1Cc2cccc(C(=O)NCc3ccccc3OC)c2C1=O,-6,96*,-1,0,-28,-1,-4
C[n+]1ccc(C(=O)Nc2ccccc2Cl)cc1,-12,73*,14,-2,-137,69*,-2
COc1ccc(/C=N/OC(=O)Nc2ccccc2OC)cc1,4,97*,-3,-1,-10,-64,6
CC12CC(O)C3c4ccc(O)cc4CCC3C1CC/C2=N\O (stereo not given),-1,51*,-13,-1,36,1,2
COc1ccccc1CNC(=O)c1cn(C)c2ccc(S(=O)(=O)N3CCCC3)cc2c1=O,-8,-7,-18,0,8,x,x
CC[n+]1ccc(/C=C/c2c[nH]c3ccccc23)cc1,-268,48*,2,-1,-25,64*,-8
CC1=CC(C)(C)[N+](C)(C)c2ccc(C)cc21,-10,45*,12,0,37,71*,0
Cc1ccc(NCC(=O)N2CCN(S(=O)(=O)c3ccccc3)CC2)cc1F,x,2,-10,0,x,x,x
CCN1C(=NCc2ccc(OC)cc2)N[C@@H](c2ccccc2)C(C(=O)OC)=C1C,-4,92*,12,0,-36,66*,-3
COc1ccccc1N(CC(=O)Nc1ccc2c(c1)OCO2)S(=O)(=O)c1ccccc1,-9,49*,17,0,92*,64*,-4
COCCn1c(Br)nc2c1c(=O)n(C)c(=O)n2C,-9,48*,-1,1,48,1,8
CC(=O)Nc1nnc(SCc2ccc(C(=O)Nc3ccccc3F)cc2)s1,3,48*,19,-1,-26,53*,3
Cc1ccn2c(=O)nc(SCC(=O)N3CCC(Cc4ccccc4)CC3)nc2c1,x,2,1,0,x,x,x
CCCN(CC(=O)Nc1ccc(F)c(F)c1F)C(=O)C1=COCCO1,x,51*,15,0,x,4,x
